This is an account of results in ChEMBL document CHEMBL2157892, “Modifications around the hydroxamic acid chelating group of fosmidomycin, an inhibitor of the metalloenzyme 1-deoxyxylulose 5-phosphate reductoisomerase (DXR)” (Bioorg Med Chem Lett, 2012).

The source made the active and inactive calls. The calls are words filed in the database; no cut-off is given here.

A short description of data set [1]: Inhibition of Escherichia coli recombinant His6-tagged DXR expressed in Escherichia coli XL-1 blue using DXP as substrate incubated for 2 mins prior to substrate addition measured after 5 mins by spectrophotometric analysis. Summed up: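 His-tagged E. coli DXR, assayed at pH 7.5. Inhibitor was pre-incubated with enzyme and NADPH for 2 min at 37 °C, then DXP was added to start the reaction. Activity was read as NADPH consumption at 340 nm on a UV–visible spectrophotometer, and IC50 was derived from it.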

Data set [2] in a line: Inhibition of Escherichia coli recombinant His6-tagged DXR expressed in Escherichia coli XL-1 blue using DXP as substrate after 5 mins by spectrophotometric analysis. Summed up:
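Recombinant His-tagged E. coli DXR. DXP-to-MEP conversion followed as NADPH consumption at 340 nm by UV–visible spectrophotometry, assay pH 7.5. Enzyme, NADPH and inhibitor were not pre-incubated; the reaction was started by adding DXP. IC50 derived from the rate data.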

Data set [3] has as its system Escherichia coli. Briefly: Ratio of IC50 for Escherichia coli recombinant His6-tagged DXR without preincubation to IC50 for Escherichia coli recombinant His6-tagged DXR with preincubation.
Data set [4] deals with Escherichia coli. Nature of the data set: Inhibition of Escherichia coli recombinant His6-tagged DXR expressed in Escherichia coli XL-1 blue using DXP as substrate at 1000 uM after 5 mins by spectrophotometric analysis.
Data set [5] concerns Escherichia coli. Briefly: Inhibition of Escherichia coli recombinant His6-tagged DXR expressed in Escherichia coli XL-1 blue using DXP as substrate at 1000 uM incubated for 2 mins prior to substrate addition measured after 5 mins by spectrophotometric analysis.
A short description of data set [6]: Drug degradation assessed as carbon disulfide production at pH 7.5. Type of data set: physicochemical. The settings on record: buffer.

What is called IC50 is the midpoint of a concentration-inhibition curve. As for `CN(O)C(=O)CCCP(=O)(O)O`, the IC50 in data set [1] was found to be 4.8e-05 mM; in data set [2] it was 0.0005 mM. In addition, the Ratio IC50 in the data set with Escherichia coli [3] is 10.
As for `CSC(=S)NCCP(=O)(O)O`, the 50% inhibitory concentration (IC50) in data set [1] is 2.7 mM; in data set [2], 2.8 mM.
With `O=P(O)(O)CCCc1cccc(O)c1O`, the inhibition entry in the data set on Escherichia coli [4] and in the data set with Escherichia coli [5] was “inactive” throughout.
On to `NNC(=O)CCCP(=O)(O)O`, for which the IC50 in data set [1] was determined as 1 mM; in data set [2] it was 1.8 mM.
Consider `O=P(O)(O)CCc1cccc(O)c1O`, for which the IC50 in data set [1] stood at 1.2 mM; in data set [2], 2 mM.
For the compound `CSC(=S)N(C)CCCP(=O)(O)O`, the inhibition result with Escherichia coli [4] and in the data set with Escherichia coli [5] was “inactive” throughout.
Take `CN(CCP(=O)([O-])O)C(=S)[S-].[Na+].[Na+]`: the inhibition result with Escherichia coli [4] and in the data set with Escherichia coli [5] was “inactive” in each case. In data set [6], the Drug degradation entry is recorded as “Active”.
In the case of `CONC(=O)CCCP(=O)(O)O`, the IC50 in data set [1] stood at 0.93 mM; in data set [2], 11.5 mM.
Turning to `CN(CCCP(=O)([O-])O)C(=S)[S-].[Na+].[Na+]`, the inhibition entry in the data set with Escherichia coli [4] and in the data set with Escherichia coli [5] was “inactive” throughout. Also, in data set [6], the Drug degradation result is given as “Active”.
With `CON(C)C(=O)CCCP(=O)(O)O`, the IC50 in data set [1] worked out at 3.8 mM; in data set [2] it was 6.9 mM.
Turning to `O=CN(O)CCCP(=O)(O)O` [FOSMIDOMYCIN], the IC50 in data set [1] stood at 3.2e-05 mM; in data set [2], 0.00025 mM. For the same compound, the Ratio IC50 in the data set with Escherichia coli [3] is 8.
